# Experimental data from publication PMC8647718 (Free radical biology & medicine, 2020).
# Where “and” joins values, the source holds several entries; their conditions need not be identical. Equal entries are not always repeated.
# What was measured:
# [1] = system: ZO-1; assay: tBHP oxidative stress-induced TJ disruption, ZO-1 immunoblot in HT-29 cells; type: cell-based, human; details: HT-29, tBHP 50 μM, 16 h
# [2] = system: ZO-1; assay: ZO-1 immunofluorescence microscopy in HT-29 cells; type: cell-based, human
# [3] = system: occludin; assay: tBHP oxidative stress-induced TJ disruption, occludin immunoblot in HT-29 cells; type: cell-based, human; details: HT-29, tBHP 50 μM, 16 h
# [4] = system: HT-29 cells; assay: tBHP-induced ROS production; type: cell-based, human
# [5] = system: HT-29 cells; assay: Total intracellular ROS; type: cell-based, human; details: HT-29, 12 h; GarD 25 μM, tBHP 25 μM (positive control)
# [6] = system: claudin-1; assay: tBHP oxidative stress-induced TJ disruption, claudin-1 immunoblot in HT-29 cells; type: cell-based, human; details: HT-29, tBHP 50 μM, 16 h
# [7] = system: HepG2-ARE cells; assay: MTT cell viability assay in HepG2-ARE cells; type: cell-based; details: read-out: Nrf2 activation IC50 (cell viability reduced by half)
# [8] = system: AhR; assay: AhR-luciferase; type: cell-based, mouse; details: for AhR activation CQ (concentration of quadrupling): H1L6.1c3 cells, luciferase fold vs DMSO normalized to viability
# [9] = system: Nrf2; assay: Total Nrf2 protein level, immunoblot of HT-29 whole cell lysates; type: cell-based, human; details: GarD 0–25 μM, 24 h
# How it was run: (§1)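 HT-29 cells treated for 24 h with test compound, tBHQ 50 μM or FICZ 0.5 μM as references. Densities were normalised to β-actin. Mean ± SD of triplicate experiments; one-way ANOVA with Tukey test, P ≤ 0.05.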
# [10] = system: H1L6.1c3 cells; assay: MTT cell viability assay in H1L6.1c3 cells; details: for IC50: Mus musculus, read-out: AhR activation IC50 (cell viability reduced by half)
# [11] = system: HT-29 monolayers; assay: In vitro permeability assay of FITC-dextran through HT-29 monolayers; type: cell-based, human; details: HT-29 transwell, GarD 6.25 or 12.5 μM pretreatment 6 h, 100 μM tBHP 16 h
# How it was run: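 HT-29 cells seeded at 1.5 × 10^5 cells/cm2 on transwell inserts and differentiated; only monolayers with TEER above 200 […] were used. Test compound was added apically for 6 h, then 100 μM tBHP for 16 h. Apical 4 kDa FITC-dextran (0.5 mg mL−1 in HBSS/HEPES), HBSS basolateral. Basolateral samples at 0.5–4 h read at 485/530 nm; % of control.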
# [12] = system: heme oxygenase-1 (HO-1); assay: HO-1 protein level, immunoblot of HT-29 whole cell lysates; type: cell-based, human; details: GarD 0–25 μM, 24 h
# How it was run: as §1
# [13] = system: ZO-2, ZO-3, claudin-1 and claudin-4; assay: Other TJ proteins, immunoblot in HT-29 cells; type: cell-based, human; details: HT-29, GarD 0–25 μM, data not shown
# [14] = system: occludin; assay: Occludin tight junction protein level, immunoblot in HT-29 cells; type: cell-based, human; details: HT-29, GarD 0–25 μM, 24 h
# [15] = system: ZO-1; assay: ZO-1 tight junction protein level, immunoblot in HT-29 cells; type: cell-based, human; details: HT-29, GarD 0–25 μM, 24 h
# [16] = system: Nrf2; assay: ARE-luciferase reporter assay in HepG2-ARE cells; type: cell-based; details: 24 h, 0–25 μM, (−) = concentration range tested did not quadruple Nrf2 activation
# [17] = system: Nrf2; assay: Nrf2 nuclear translocation, immunoblot of nuclear proteins in HT-29 cells; type: cell-based, human; details: HT-29, 1 h; GarD 12.5 μM, tBHQ 50 μM
# How it was run: (§2)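 HT-29 cells exposed to test compound at 12.5 μM, with tBHQ 50 μM or FICZ 0.5 μM as reference activators, over a 6-h time course. Cytosolic and nuclear fractions were collected at set time points, quantified by BCA, and resolved by SDS-PAGE. Blots were probed for AhR or Nrf2, with densities normalised to β-actin or lamin A/C. At least three independent experiments; mean ± SD.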
# [18] = system: AhR; assay: AhR nuclear translocation, immunoblot of nuclear proteins in HT-29 cells; type: cell-based, human; details: HT-29, 1 h; GarD 12.5 μM, FICZ 0.5 μM
# How it was run: as §2
# [19] = system: Nrf2; details: HT-29 cells, 10 μM; cited from earlier work
# [20] = system: Cyp1a1; assay: Cyp1a1 protein level, immunoblot of HT-29 cell lysates; type: cell-based, human; details: HT-29, 24 h; GarD 12.5 μM, FICZ 500 nM
# How it was run: as §1
# [21] = system: AhR; assay: AhR protein level, immunoblot of HT-29 cell lysates; type: cell-based, human; details: HT-29, 24 h; GarD 12.5 μM, FICZ 500 nM
# How it was run: as §1
smiles,measurement,setting,value
"CC(C)(C)OO [tBHP, tert-butyl hydroperoxide, reference compound]",reduction in ZO-1 compared to untreated controls,[1],68%
same,ZO-1 fluorescence intensity,"[2]; HT-29, tBHP 50 μM, 16 h",45 % of the control
same,reduction in occludin compared to untreated controls,[3],28%
same,increase in total ROS levels relative to controls,"[4]; HT-29, 2 mM tBHP, 4 h",2 fold
same,ROS level (DCF fluorescence) relative to untreated control,[5],4 fold
same,reduction in claudin-1 compared to untreated controls,[6],48%
"COc1c(O)cc2oc3cc(O)c(CC=C(C)C)c(O)c3c(=O)c2c1CCC(C)(C)O [Compound 6, garcinone D]",IC50,[7],38.5 ± 7.27 µM
same,AhR activation CQ (concentration of quadrupling),[8]; 24 h,0.142 µM and 0.142 ± 0.008 µM
same,increase in total Nrf2 protein vs control,[9],40%
same,AhR activation IC50 (cell viability reduced by half),"[10]; H1L6 cells, MTT, max 100 μM, (−) = did not exhibit >50% cell toxicity at the concentration range tested",without exhibiting >50% H1L6 cell toxicity
same,IC50,[10],> 100 µM
same,tBHP induced leakage of FITC-dextran,[11],dose-dependently inhibited
same,ZO-1 intensity lost to tBHP treatment rescued,"[2]; HT-29, 2-h pre-treatment GarD 12.5 μM, co-incubation with tBHP 16 h",45%
same,suppression of tBHP-induced ROS production vs tBHP,"[4]; HT-29, GarD pretreatment (0–25 μM, 6 h), dose-dependent",25 to 68%
same,increase in HO-1 protein vs control,[12],37%
same,"inducing effect on other TJ proteins (ZO-2, ZO-3, claudin-1, claudin-4)",[13],no inducing effect
same,increase in occludin protein relative to untreated controls,[14],22–91%
same,increase in ZO-1 protein relative to untreated controls,[15],34–83%
same,ROS level (DCF fluorescence) relative to untreated control,[5],2 fold
same,Nrf2 activation CQ (concentration of quadrupling),[16],8.0 µM and 8.08 ± 0.07 µM
same,nuclear Nrf2 level,[17],1.9 fold greater than the control
same,nuclear AhR accumulation (peak),[18],3.8 fold increase vs control
"CC(C)=CCc1c(O)cc2oc3cc(O)c(O)c(CC=C(C)C)c3c(=O)c2c1O [Compound 7, γ-mangostin]",Nrf2 activation CQ (concentration of quadrupling),[16],14.93 ± 0.10 µM
C[S+]([O-])CCCCN=C=S (stereo not shown) [sulforaphane],induction of Nrf2 relative to the control,[19],200%
"COc1c(O)cc2oc3cc(O)c(CC=C(C)C)c(O)c3c(=O)c2c1CC=C(C)C [Compound 3, α-mangostin]",Nrf2 activation CQ (concentration of quadrupling),[16],16.25 ± 0.46 µM
"CC(C)=CCc1c(O)c(CC=C(C)C)c2oc3c(O)ccc(O)c3c(=O)c2c1O [Compound 2, gartanin]",IC50,[7],63.6 ± 1.94 µM
same,IC50,[10],36.5 ± 0.71 µM
same,Nrf2 activation CQ (concentration of quadrupling),[16],9.4 µM and 9.43 ± 1.90 µM
"COc1cc2oc3cc(O)c(OC)c(CC=C(C)C)c3c(=O)c2c(O)c1CC=C(C)C [Compound 5, β-mangostin]",CQ value relative to the rest of the compounds,"[8]; AhR activation, H1L6 cells",10–36 times higher
same,AhR activation CQ (concentration of quadrupling),[8]; 24 h,5.125 ± 0.006 µM
"O=Cc1c2[nH]c3ccccc3c2cc2[nH]c3ccccc3c12 [FICZ, 6-formylindolo[3,2-b] carbazole, reference compound]",increase of luminescence signal,"[8]; FICZ 500 nM, 24 h, H1L6 cells",43 fold of control
same,increase in Cyp1a1 protein,[20],3.5 fold
same,increase in AhR protein,[21],2.8 fold
same,nuclear AhR accumulation (peak),[18],4.6 fold increase vs control
"CC(C)(C)c1cc(O)ccc1O [tBHQ, tert-butyl hydroquinone, reference compound]",nuclear Nrf2 level,[17],Nuclear translocation of Nrf2 was also demonstrated
"CC(C)=CCc1c(O)c(CC=C(C)C)c2oc3c(O)cccc3c(=O)c2c1O [Compound 1, 8-desoxygartanin]",AhR activation CQ (concentration of quadrupling),[8]; 24 h,0.162 ± 0.001 µM
same,Nrf2 activation CQ (concentration of quadrupling),[16],22.19 ± 1.24 µM
